Measurements reported in article PMC12529337 (RSC Medicinal Chemistry, 2025).
Where two headings read alike, the source gives them in different places.

Assays:
[1] = tested on: MDA-MB-231 cells; assay: MTT assay, anticancer activity, MDA-MB-231; assay type: cell-based, human; settings: for IC50: read-out: IC50 MDA-MB-231
[2] = tested on: MCF-10A cells; assay: MTT assay, normal counterpart MCF-10A; assay type: cell-based, human; settings: read-out: IC50 MCF-10A, 72 h
[3] = tested on: MCF-7 cells; assay: MTT assay, anticancer activity, MCF-7; assay type: cell-based, human; settings: read-out: IC50 MCF-7
[4] = tested on: ROS production in murine macrophages RAW 264.7; assay: ROS production; assay type: cell-based; settings: LPS; for ROS reduction: concentration not stated in text (5 or 10 μM); for antioxidant activity (ROS production): lower dosage (5 μM)
How it was run: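 RAW 264.7 cells received the same treatment as in the Griess assay: LPS 1 μg mL−1 plus test compound at 5 or 10 μM, 24 h, 1% FBS. NAC (5 × 103, 10 × 103, 20 × 103 μM) was the positive control. After PBS washing, H2DCFDA 25 μM was added for 40 min at 37 °C. Fluorescence was read at λex 485/λem 535. Results are % ROS from mean fluorescence of co-treated vs LPS-alone wells, three experiments in triplicate.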

[5] = tested on: murine macrophages RAW 264.7; assay: MTT test, cytotoxicity on RAW 264.7 macrophages; assay type: cell-based; settings: for cytotoxicity toward RAW 264.7: 10 μM, 24 h
How it was run: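 RAW 264.7 cells were kept in high-glucose DMEM with 10% FBS at 37 °C and 5% CO2. Cells were seeded in 48-well plates and exposed for 24 h to varying test compound concentrations (in DMSO). Viability was measured by MTT and expressed as % of control. Three independent experiments were run in triplicate.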

[6] = molecular target: T1, human topoisomerase I (hTopoI) (Homo sapiens, UniProt P11387); assay: Human topoisomerase I relaxation assay; assay type: biochemical; settings: for inhibition of hTopoI relaxation of supercoiled DNA: pHOT1, 1 h 37 °C, gel
T1 sequence (P11387 1-765): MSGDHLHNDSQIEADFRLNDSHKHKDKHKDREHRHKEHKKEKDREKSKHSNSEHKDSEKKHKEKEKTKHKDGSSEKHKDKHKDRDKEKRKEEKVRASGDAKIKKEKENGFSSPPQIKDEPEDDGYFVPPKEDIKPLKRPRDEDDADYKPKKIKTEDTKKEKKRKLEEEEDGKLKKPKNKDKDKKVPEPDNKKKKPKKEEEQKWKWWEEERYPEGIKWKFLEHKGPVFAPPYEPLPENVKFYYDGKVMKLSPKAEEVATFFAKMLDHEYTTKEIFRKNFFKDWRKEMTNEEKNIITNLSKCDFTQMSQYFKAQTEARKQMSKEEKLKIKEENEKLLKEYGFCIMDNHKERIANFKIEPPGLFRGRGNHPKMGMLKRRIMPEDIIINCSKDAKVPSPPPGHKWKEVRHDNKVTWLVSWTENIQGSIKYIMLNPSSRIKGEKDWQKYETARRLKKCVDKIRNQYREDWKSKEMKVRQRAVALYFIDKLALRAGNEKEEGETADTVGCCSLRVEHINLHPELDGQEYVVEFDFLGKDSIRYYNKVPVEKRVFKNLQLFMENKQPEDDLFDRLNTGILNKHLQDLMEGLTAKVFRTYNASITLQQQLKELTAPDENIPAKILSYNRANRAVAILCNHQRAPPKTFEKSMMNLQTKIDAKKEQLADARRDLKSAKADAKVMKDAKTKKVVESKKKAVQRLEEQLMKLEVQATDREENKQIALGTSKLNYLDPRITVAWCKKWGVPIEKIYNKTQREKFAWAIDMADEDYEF
How it was run: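 Recombinant human topoisomerase I (2 units) with 0.25 μg supercoiled pHOT1 plasmid as substrate. Test compound (in DMSO) at 0.001, 0.01, 0.1 and 1 μM; DMSO vehicle control. Incubated 1 h at 37 °C. Run on a 1% agarose gel in 1× TAE without ethidium bromide, then post-stained with EB ([…], 30 min), washed and viewed under UV.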

[7] = tested on: NO production in murine macrophages RAW 264.7; assay: NO production; assay type: cell-based; settings: 24 h, LPS 1 μg/mL
How it was run: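 Plated RAW 264.7 cells were treated after 24 h with test compound (5 or 10 μM, in DMSO) plus LPS 1 μg mL−1 in 1% FBS medium for 24 h. Indomethacin (5, 10, 50 μM) was the positive control. Medium was mixed 1:1 with Griess reagent for 30 min at RT and A540 was read. Results are % NO vs LPS-only, three experiments in triplicate.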

[8] = tested on: iNOS expression in murine macrophages RAW 264.7; assay: iNOS expression by immunofluorescence in RAW 264.7; assay type: cell-based; settings: 5 μM, co-treated with LPS 1 μg/mL, 24 h
How it was run: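 On coverslips, RAW 264.7 cells received LPS 1 μg mL−1 with test compound (5 μM) or indomethacin (50 μM) in 1% FBS medium for 24 h. Cells were methanol-fixed (−20 °C, 15 min) and incubated overnight at 4 °C with anti-iNOS (1:100, 2% BSA), then Alexa Fluor 568 goat anti-mouse (1:500). DAPI 0.2 μg mL−1 was applied. Images taken at 40× were used for semi-quantitative fluorescence measurement, two independent experiments.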

[9] = tested on: MDA-MB-231 cells; assay: TUNEL assay, nuclear DNA damage; assay type: cell-based, human; settings: 1 μM, 24 h
How it was run: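 MDA-MB-231 cells (DMEM/F12, 5% FBS) were grown on coverslips and treated for 24 h with 1 μM test compound in DMSO or with vehicle. Cells were PBS-washed, methanol-fixed (−20 °C, 15 min) and incubated with the one-step TUNEL (FITC) enzyme for 35 min at 37 °C in the dark. DAPI counterstain was 0.2 mg mL−1 for 10 min at RT. Imaging used fluorescence microscopy at 20× (490/515 nm; DAPI 350/460 nm), three independent experiments.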

[10] = MTT, mean ± SD, normal mammary epithelial cells

Compound `C[C@H](c1ccccc1)n1cc[n+](C)c1.[Ag][I]` [(R)-AgL1, (R)-3-Methyl-1-(1-phenylethyl)-1H-imidazol-3-ium silver(I) iodide] has an IC50 ([1]; MTT, 72 h, mean ± SD) of 20.6 ± 1.4 µM, an IC50 [2, 10] of 72.8 ± 5.8 µM and an IC50 ([3]; MTT, 72 h, mean ± SD) of 11.2 ± 0.6 µM.

`C[C@H](c1ccccc1)n1cc[n+]([C@H](C)c2ccccc2)c1.[Cl][Ag]` [(R)-AgL2, 1,3-Bis((R)-1′-phenylethyl)imidazolium silver(I) chloride] showed an ROS reduction [4] of ~12%, an IC50 ([1]; MTT, 72 h, mean ± SD) of 17.6 ± 1.7 µM and an IC50 [2, 10] of 24.8 ± 1.7 µM. It also gave an IC50 ([3]; MTT, 72 h, mean ± SD) of 9.7 ± 0.8 µM.

In the case of `C[C@H](c1ccccc1)n1cc[n+](C)c1.[Cl][Au]` [(R)-AuL1, (R)-3-Methyl-1-(1-phenylethyl)-1H-imidazol-3-ium gold(I) chloride], the IC50 ([1]; MTT, 72 h, mean ± SD) is reported as 5.8 ± 0.5 µM, the “cytotoxicity toward RAW 264.7” value [5] is reported as “cytotoxic” and the “inhibition of hTopoI relaxation of supercoiled DNA” value (“inhibition” below) ([6]; 0.001 μM) is reported as “partially”. The “inhibition” value ([6]; 0.01 μM) was “totally block”, the “inhibition” value ([6]; 0.1 μM) was “preserved” and the “inhibition” value ([6]; 1 μM) was “preserved”. The “hTopoI inhibiting concentration, times lower than that of (S)-AuL1” value ([6]; total inhibition 0.01 vs 1 μM) was 100 times, the IC50 [2, 10] was 2.1 ± 0.1 µM and the “reduction of NO production” value ([7]; 5 μM) was “about 18%”. The IC50 ([3]; MTT, 72 h, mean ± SD) was 6.8 ± 0.4 µM.

With `C[C@H](c1ccccc1)n1cc[n+]([C@H](C)c2ccccc2)c1.[Cl][Au]` [(R)-AuL2, 1,3-Bis((R)-1′-phenylethyl)imidazolium gold(I) chloride] the “antioxidant activity (ROS production)” value [4] was “did not exert any antioxidant activity”, the IC50 ([1]; MTT, 72 h, mean ± SD) was 6.9 ± 0.3 µM and the “cytotoxicity toward RAW 264.7” value [5] was “cytotoxic”. The IC50 [2, 10] was 7.1 ± 0.5 µM, the “reduction of NO production” value ([7]; 5 μM) was “about 18%” and the IC50 ([3]; MTT, 72 h, mean ± SD) was 7 ± 0.6 µM.

Compound `C[C@H](c1ccccc1)n1cc[n+](C)c1` [(R)-P1, (R)-3-Methyl-1-(1-phenylethyl)-1H-imidazol-3-ium iodide] has an IC50 ([1]; Homo sapiens, MDA-MB-231, 72 h) of 71 ± 6.8 µM, an IC50 ([2]; Homo sapiens, MCF-10A) of 40.3 ± 3.6 µM and an IC50 ([3]; Homo sapiens, MCF7, 72 h) of 34 ± 2.4 µM.

`C[C@H](c1ccccc1)n1cc[n+]([C@H](C)c2ccccc2)c1` [(R)-P2, 1,3-Bis((R)-1′-phenylethyl)imidazolium chloride] was tested, and the IC50 ([1]; Homo sapiens, MDA-MB-231, 72 h) was > 100 µM, the IC50 ([2]; Homo sapiens, MCF-10A) was 28.2 ± 1.9 µM and the IC50 ([3]; Homo sapiens, MCF7, 72 h) was 58 ± 4.3 µM.

For `C[C@@H](c1ccccc1)n1cc[n+]([C@@H](C)c2ccccc2)c1.[Cl][Ag]` [(S)-AgL2, 1,3-Bis((S)-1′-phenylethyl)imidazolium silver(I) chloride], the ROS reduction [4] was “about 15%”, the IC50 ([1]; MTT, 72 h, mean ± SD) was 14.3 ± 1.2 µM and the IC50 [2, 10] was 24 ± 1.1 µM. For the same compound, the IC50 ([3]; MTT, 72 h, mean ± SD) was 4.2 ± 0.3 µM.

For `C[C@@H](c1ccccc1)n1cc[n+]([C@@H](C)c2ccccc2)c1.[Cl][Au]` [(S)-AuL2, 1,3-Bis((S)-1′-phenylethyl)imidazolium gold(I) chloride], the “antioxidant activity (ROS production)” value [4] was “did not exert any antioxidant activity”, the “intracellular iNOS expression vs LPS-treated cells” value [8] was “net diminution” and the IC50 ([1]; MTT, 72 h, mean ± SD) was 2.3 ± 0.1 µM. For the same compound, the “cytotoxicity toward RAW 264.7” value [5] was “cytotoxic”, the IC50 [2, 10] was 5.3 ± 0.2 µM and the IC50 ([3]; MTT, 72 h, mean ± SD) was 1.8 ± 0.1 µM.

For `C[C@@H](c1ccccc1)n1cc[n+](C)c1` [(S)-P1, (S)-3-Methyl-1-(1-phenylethyl)-1H-imidazol-3-ium iodide], the IC50 ([1]; Homo sapiens, MDA-MB-231, 72 h) was 87 ± 7.6 µM, the IC50 ([2]; Homo sapiens, MCF-10A) was > 100 µM and the IC50 ([3]; Homo sapiens, MCF7, 72 h) was > 100 µM.

`C[C@@H](c1ccccc1)n1cc[n+]([C@@H](C)c2ccccc2)c1` [(S)-P2, 1,3-Bis((S)-1′-phenylethyl)imidazolium chloride] gave an IC50 ([1]; Homo sapiens, MDA-MB-231, 72 h) of 10.8 ± 1.1 µM, an IC50 ([2]; Homo sapiens, MCF-10A) of 28.8 ± 1.9 µM and an IC50 ([3]; Homo sapiens, MCF7, 72 h) of 16.3 ± 1.3 µM.

Compound `N.N.[Cl][Pt][Cl]` [Cisplatin, cisplatin, reference compound] has an IC50 ([1]; MTT, 72 h, mean ± SD) of 29.5 ± 0.9 µM, an IC50 [2, 10] of 79.4 ± 1.6 µM and an IC50 ([3]; MTT, 72 h, mean ± SD) of 37.3 ± 1.2 µM.

With `COc1ccc2c(c1)c(CC(=O)O)c(C)n2C(=O)c1ccc(Cl)cc1` [Ind, indomethacin, reference compound] the “reduction of NO production” value ([7]; 50 μM) was “about 26%”.

For `CC(=O)N[C@@H](CS)C(=O)O` [NAC, N-acetyl-cysteine, reference compound], the “reduction in ROS levels” value ([4]; 10 × 10^3 μM) was “about 25%”, the “reduction in ROS levels” value ([4]; 20 × 10^3 μM) was ~40% and the “residual viability vs LPS-treated cells” value ([5]; 5 × 10^3, 10 × 10^3 and 20 × 10^3 μM, data not shown) was “about 98.7%”.

In the case of “(S)-3-Methyl-1-(1-phenylethyl)-1H-imidazol-3-ium gold(I) chloride [(S)-AuL1]”, the “reduction of ROS production” value ([4]; 10 μM) is reported as ~32%, the “intracellular iNOS expression vs LPS-treated cells” value [8] is reported as “net diminution” and the IC50 ([1]; MTT, 72 h, mean ± SD) is reported as 0.5 ± 0.1 µM. For the same compound, the “nuclear DNA damage (TUNEL green fluorescence)” value [9] was “marked genomic DNA damage”, the “inhibition” value ([6]; 0.001 μM) was “no inhibition” and the “inhibition” value ([6]; 0.01 μM) was “partially”. The “inhibition” value ([6]; 0.1 μM) was “partially”, the “inhibition” value ([6]; 1 μM) was “totally inhibited” and the IC50 [2, 10] was 11.5 ± 0.5 µM. For the same compound, the “reduction of NO production” value ([7]; 5 μM) was “about 33%”, the “reduction of NO production” value ([7]; 10 μM) was ~57% and the IC50 ([3]; MTT, 72 h, mean ± SD) was 1.7 ± 0.1 µM.

For “(S)-3-Methyl-1-(1-phenylethyl)-1H-imidazol-3-ium silver(I) iodide [(S)-AgL1]”, the “IC50 MDA-MB-231” value ([1]; MTT, 72 h, mean ± SD) was “totally inactive”, the IC50 ([1]; MTT, 72 h, mean ± SD) was > 100 µM and the IC50 [2, 10] was 77.1 ± 6.8 µM. The IC50 ([3]; MTT, 72 h, mean ± SD) was 7.5 ± 0.8 µM.
